SENP8 block-1 – blocks human SENP8 cleavage of Nedd8 substrate; Q96LD8; recombinant SENP8, Nedd8 substrate fluorescence; inhibition, % at 20 µM; actives 0.64% (n = 360,000); AID 602440; in the data active = inhibition mostly above about 40%, no sharp cut-off; inactive = mostly below about 27%
SENP6 block – SENP6 protease inhibition. Recombinant SENP6 catalytic domain, aminoluciferin luminescence. inhibition, % at 10 µM. actives 1.8% (n = 330,000). AID 2599;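 active = inhibition above about 50% at the single tested dose, limit read from the data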
SENP8 block-2 – SENP8 protease inhibition. Q96LD8. purified SENP8, Z-RLRGG-aminoluciferin cleavage, luminescence. inhibition, % at 10 µM. actives 1.2% (n = 330,000); in the data active = inhibition above about 50%
SENP1 inh – inhibitors of human SENP1 SUMO protease catalytic domain; inhibition, % at 10 µM; AID 624204; recombinant SENP1 catalytic domain, CyPet-SUMO1-YPet FRET cleavage; actives 0.21% (n = 360,000); Q9P0U3;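 active = inhibition at least 30% at 10 µM, raw YFP signal under a set limit, fluorescence ratio 0.5 to 1.5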
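Material: hSENP1 catalytic domain, recombinant; medium: Tris pH 8 with BME, BSA, NP40 and catalase; compound: single concentration of 10 µM compound, 0.5% DMSO final; technique: FRET read of cyan and yellow fluorescence; timing: 50 min enzyme reaction, room temperature, light-protected; reagent: SFCypet-SUMO1-SFYpet substrate at 25 nM; control set: no-enzyme low, enzyme-DMSO high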
CendR NRP1 mod – alters CendR peptide binding to human NRP-1 | O14786 | inhibition, % at 25 µM | actives 0.85% (n = 360,000) | FAM-RPARPAR peptide binding to NRP-1, fluorescence polarization;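 active = inhibition or corrected inhibition above about 18%, plus a signal ratio from 0.5 to 1.5, limit read from the data, passing the limit was not always enough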
Target sequence (O14786 whole entry, looked up): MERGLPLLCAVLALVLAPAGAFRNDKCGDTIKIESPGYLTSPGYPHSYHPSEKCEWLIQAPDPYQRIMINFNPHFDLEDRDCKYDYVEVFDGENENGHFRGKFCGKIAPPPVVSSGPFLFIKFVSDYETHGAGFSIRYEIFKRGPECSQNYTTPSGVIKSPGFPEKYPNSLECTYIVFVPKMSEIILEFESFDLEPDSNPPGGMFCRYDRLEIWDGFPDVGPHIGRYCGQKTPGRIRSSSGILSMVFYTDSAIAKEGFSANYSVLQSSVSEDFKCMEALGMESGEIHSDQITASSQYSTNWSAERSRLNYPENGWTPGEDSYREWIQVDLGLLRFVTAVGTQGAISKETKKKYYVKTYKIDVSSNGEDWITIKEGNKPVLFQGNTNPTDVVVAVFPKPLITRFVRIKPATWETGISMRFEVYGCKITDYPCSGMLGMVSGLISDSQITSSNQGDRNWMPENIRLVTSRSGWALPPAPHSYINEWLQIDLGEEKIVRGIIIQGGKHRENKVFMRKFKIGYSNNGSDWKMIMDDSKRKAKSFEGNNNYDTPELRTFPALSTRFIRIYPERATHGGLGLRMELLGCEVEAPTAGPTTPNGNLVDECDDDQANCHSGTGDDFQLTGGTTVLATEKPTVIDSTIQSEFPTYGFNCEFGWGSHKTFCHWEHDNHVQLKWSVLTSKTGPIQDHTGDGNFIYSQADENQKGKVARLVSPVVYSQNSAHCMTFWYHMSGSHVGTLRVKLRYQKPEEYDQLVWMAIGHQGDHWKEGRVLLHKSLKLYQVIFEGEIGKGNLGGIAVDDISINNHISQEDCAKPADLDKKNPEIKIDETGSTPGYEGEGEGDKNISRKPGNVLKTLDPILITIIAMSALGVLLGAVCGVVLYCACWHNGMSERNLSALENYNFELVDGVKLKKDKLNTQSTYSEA
SENP7 inh – inhibitors of human SENP7 protease; recombinant SENP7, Z-RLRGG-aminoluciferin luminescence, 40 min; inhibition, % at 5 µM; actives 1.5% (n = 330,000); AID 434973; Q9BQF6;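 active = inhibition above about 50% at the single test dose, limit read from the data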
Each line names hits and unclear results; the compound was inactive in the other large screens. This is a sample that favours compounds with a hit; in the whole collection about 3.3% have one here.

COc1ccccc1OCCCCNC(C)(C)C	none
NNC(=O)c1ccc(N2CCCCCC2)c([N+](=O)[O-])c1	CendR NRP1 mod 31
Cc1cccc(CN2CCN(C3CN(Cc4cn(Cc5ccc(Cl)cc5)nn4)S(=O)(=O)C3)CC2)c1 (stereo unspecified)	none (no result: SENP6 block, SENP8 block-2, SENP7 inh)
Cc1cccc(C)c1OCC(=O)Nn1c(C)nc2ccccc2c1=O	none
CCN1/C(=C2\SC(=S)N(Cc3ccccc3)C2=O)Sc2ccccc21	none
O=C(CC1C(=O)NCCN1Cc1cccc(C(F)(F)F)c1)NCCc1cnccn1 (stereo unspecified)	CendR NRP1 mod 21
O=C(C[C@H]1C/C=C\C[C@@H](Cc2ccc(F)cc2)C(=O)O[C@H](c2ccccc2)CNC1=O)NCCO	CendR NRP1 mod 17.8
COc1ccc(/C(N)=N/OC(=O)c2cccs2)cc1OC	none
O=C1c2c(-c3ccc(Br)cc3)noc2CCN1Cc1cn(C2CCCC2)nn1	none (no result: SENP6 block, SENP8 block-2, SENP7 inh)
CC(C)(C)OC(=O)[C@H](Cc1ccccc1)NC(=O)c1nc[nH]c1C(=O)N1CCNCC1	CendR NRP1 mod 34.2
O=S1(=O)C[C@H](N2CCCC2)[C@@H](COCc2ccccc2)N1	none (no result: SENP6 block, SENP8 block-2, SENP7 inh)
CCCCCOC(=O)c1c(N)n(CCOC)c2nc3ccccc3nc12	SENP8 block-2 63, SENP7 inh 64
O=C(CSc1nc(O)c(Cc2ccccc2)c(=O)n1-c1ccccc1)N1CCOCC1	CendR NRP1 mod 25.8
COCCNC(=O)C1(C)CCCN(Cc2cccc(OC(=O)c3ccccc3)c2)C1 (stereo unspecified)	none (no result: SENP6 block, SENP8 block-2, SENP7 inh)
COc1cc(OC)nc(C(NC(=O)C2CCN(Cc3c[nH]c4ccccc34)CC2)c2ccc(Cl)cc2)n1 (stereo unspecified)	none (no result: SENP6 block, SENP8 block-2, SENP7 inh)
CCN1C(=O)/C(=C2/Sc3ccccc3N2CC)SC1=S	CendR NRP1 mod 48.4
O=C(C[C@@H]1CC[C@H](NS(=O)(=O)c2ccccc2F)[C@@H](CO)O1)NCCCN1CCOCC1	none (no result: SENP6 block, SENP8 block-2, SENP7 inh)
Cc1cc(N2CCCCC2)n2ncc(-c3ccc(Cl)cc3)c2n1	none
Cc1c(CCNC=O)cc(C)c2c3c(oc12)CCCC3	none (no result: SENP6 block, SENP8 block-2, SENP7 inh)
CCOC(=O)[C@H]1[C@H]2COc3ccccc3[C@@H]2N2C(=O)c3cc(Cl)ccc3NC(=O)[C@@]12C	CendR NRP1 mod 23.3
COC(=O)C[C@@H]1OC[C@H](C(C)C)N1S(=O)(=O)c1ccc(C)cc1	none (no result: SENP6 block, SENP8 block-2, SENP7 inh)
CCOc1ccccc1Nc1nnc(SCC(=O)N(C)C2CCS(=O)(=O)C2)s1 (stereo unspecified)	none
CC(C)C[C@@H](CN)NC(=O)c1nc[nH]c1C(=O)N[C@@H](CC(C)C)C(=O)CNC[C@H](C)NC(=O)c1nc[nH]c1C(=O)N[C@@H](C)C(=O)O	none (no result: SENP6 block, SENP8 block-2, SENP7 inh)
c1cc2c(cc1-n1cnnn1)OCO2	none
COc1ccc(NC(=O)c2c(-c3c(Cl)cccc3Cl)noc2C)c(OC)c1	CendR NRP1 mod 25.5
CCOC(Cn1ccc(=O)[nH]c1=O)OCC	CendR NRP1 mod 25.5
c1ccc(-c2ccc(-c3ccccn3)nn2)nc1	SENP6 block 83, SENP8 block-2 71, SENP7 inh 89 (no result: SENP8 block-1, SENP1 inh, CendR NRP1 mod)
Cc1ccc(NC(=O)CCC(=O)NN=Cc2ccc(C)o2)c(C)c1	none (no result: SENP6 block, SENP8 block-2, SENP7 inh)
O=C(OCC(=O)N1CCN(c2ccccc2)CC1)c1cccs1	none
CCN(CC)c1ccc(C=Nc2ccc(C)cc2)c(O)c1	none
COc1ccc(CNC(=O)CCC(=O)N2CCN(S(=O)(=O)c3cc([N+](=O)[O-])ccc3C)CC2)cc1	none
COC(=O)[C@@]12C[C@@H](CC(=O)NCc3cccc4ccccc34)C(=O)N(Cc3ccccc3)C1=CCC(C)(C)C2	none (no result: SENP6 block, SENP8 block-2, SENP7 inh)
O=C(O)c1cnn2c(C(F)(F)F)cc(-c3ccco3)nc12	none
CN(C)S(=O)(=O)c1cccc(NC(=O)COc2ccccc2C(=O)NCc2ccccc2)c1	none
O=c1c(O)c(-c2ccc(O)c(O)c2)oc2cc(O)cc(O)c12	SENP8 block-1 33.0, SENP6 block 53.0
NC1=NC[C@@H](Cc2ccc(O)cc2)N1CCCCC1CCCCC1	CendR NRP1 mod 31
O=C(Nc1ccc(S(=O)(=O)N2CCCCC2)cc1)c1ccc(CN2CCc3ccccc3C2)cc1	SENP8 block-1 53.1
CCOC(=O)c1ccc(N=Nc2c(C)c(C#N)c(O)[nH]c2=O)cc1	SENP6 block 92, SENP8 block-2 94, SENP7 inh 98
c1ccc2c3n(nc2c1)CCCO3	CendR NRP1 mod 32.5
CCCCn1c(N)c(N(CC)C(=O)COc2ccc(C#N)cc2)c(=O)[nH]c1=O	none
CCOc1ccc(S(=O)(=O)NNC(=O)c2cc3ccccc3o2)cc1	CendR NRP1 mod 43
Cc1c(NC(=S)N/N=C/C=C/c2ccc([N+](=O)[O-])cc2)c(=O)n(-c2ccccc2)n1C	CendR NRP1 mod 35.5
c1cc2c(cc1Cn1cnnn1)OCO2	CendR NRP1 mod 21.9
COc1ccc2nc(NC(=O)c3cc(S(=O)(=O)N4CCOCC4)ccc3C)sc2c1	CendR NRP1 mod 26
O=C(CN1CCOCC1)NN=C(c1ccccc1)c1ccccc1	none
CC(C)CNc1oc(-c2ccco2)nc1C#N	CendR NRP1 mod 22.4
O=C(c1ccc(S(=O)(=O)N2CCOCC2)cc1)N1CCc2ccccc21	CendR NRP1 mod 24
CC(C)(C)CC(=O)Nc1ccc(C(N)=O)cc1	CendR NRP1 mod 26.5
COc1cccc(NC(=O)NC2CCCCCCC2)c1	none
CNC(=O)OC1CC2CC1[C@H]1CCCCN1C2=O (stereo partly specified)	none (no result: SENP6 block, SENP8 block-2, SENP7 inh)
CC1CCN(C(=O)c2[nH]cnc2C(=O)NCc2ccc(CNC(=O)OC(C)(C)C)cc2)CC1	CendR NRP1 mod 30.0
O=C(Nc1ccc(N2CCOCC2)cc1)c1cc(-n2cnnc2)ccc1Cl	CendR NRP1 mod 26
Nc1cc2nc3ccccc3oc-2cc1=O	SENP8 block-1 44.5, SENP1 inh 32.6
Cc1ccc(S(=O)(=O)NCc2ccncc2)cc1C	CendR NRP1 mod 22
CCc1ccc2[nH]c(O)c(N=Nc3nc(-c4ccccc4)cs3)c2c1	SENP1 inh 32.7
CCOc1ccc(NC(=O)C2CCC(N3C(=O)C4CC=CCC4C3=O)CC2)cc1 (stereo unspecified)	CendR NRP1 mod 28.9
Cc1cc(SCC(=O)c2ccccc2)nc(C)n1	CendR NRP1 mod 26
